# An excerpt weighted towards active compounds, which were near 2.5% of everything screened.
# Arr AP2 block: inhibitors of human beta-arrestin and AP2 interaction. AID 504490. inhibition, % at 10 µM. FITC-arrestin peptide / GST-AP2 beads, flow cytometry; AP2 beta2 appendage carries R879A mutation. 0.31% of 340,000 active;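 active = inhibition above a set limit, near 3 SD of compounds lacking own fluorescence, cut at about 54% in these data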;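 also: plate controls were DMSO wells for no effect and 5 µM unlabelled arrestin peptide for full effect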
#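 System: GST-AP2 R879A glutathione beads. Medium: PBS with 0.05% Tween 20 and 0.1% BSA. Also added: FITC-arrestin peptide, 50 nM. Incubation: 12 min plus 1 h, RT. Measured by: high-throughput flow cytometry of beads, ex 488, em 535 nm. Evaluation: percent drop in bead-associated FITC signal.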
# UHRF1 MBD2 ctr: blocks human UHRF1 binding to methylated DNA | 0.75% of 370,000 active | UHRF1 binding to methylated oligo, TR-FRET | inhibition, % at 4.4 µM | Q96T88;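 also: UHRF1 SRA domain binding a hemimethylated CpG hairpin DNA probe; 0% = median of test compound wells and 100% = reference inhibitor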
# ABHD5-PLIN5 inh: ABHD5-PLIN5 protein interaction inhibition; Q00G26+Q8WTS1; Split G. princeps luciferase complementation, luminescence, 4 h; inhibition, % at 4 µM; 0.78% of 360,000 active;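 active = inhibition above the mean inhibition across every tested compound plus 3 SD, cut at about 22% in these data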;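 also: 0% = DMSO only wells and the 100% control is not disclosed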
# MBD2 DNA inh: MBD2-methylated oligo binding inhibition | AID 686964 | 0.31% of 370,000 active | TR-FRET, MBD2 binding to methylated oligonucleotide | inhibition, % at 4.4 µM; in the data active = inhibition above about 13%
# B2AR ag: human beta-2 adrenergic receptor agonism by FAP | Am2.2-beta2AR cells, FAP receptor internalization, flow cytometry | response, % (test concentration not listed) | 0.43% of 340,000 active | AID 504454;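 active = response above a set limit, near 3 SD of response in nonfluorescent compounds, cut at about 42% in these data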
# Rin1-Abl PPI inh: inhibitors of human Rin1-Abl protein interaction | TR-FRET Rin1/Abl binding, biochemical | inhibition, % at 7.35 µM | 0.4% of 360,000 active | P00519+Q13671 | AID 588664; in the data active = inhibition above about 5%, passing the limit was not always enough
# Target sequence (P00519 whole entry, looked up): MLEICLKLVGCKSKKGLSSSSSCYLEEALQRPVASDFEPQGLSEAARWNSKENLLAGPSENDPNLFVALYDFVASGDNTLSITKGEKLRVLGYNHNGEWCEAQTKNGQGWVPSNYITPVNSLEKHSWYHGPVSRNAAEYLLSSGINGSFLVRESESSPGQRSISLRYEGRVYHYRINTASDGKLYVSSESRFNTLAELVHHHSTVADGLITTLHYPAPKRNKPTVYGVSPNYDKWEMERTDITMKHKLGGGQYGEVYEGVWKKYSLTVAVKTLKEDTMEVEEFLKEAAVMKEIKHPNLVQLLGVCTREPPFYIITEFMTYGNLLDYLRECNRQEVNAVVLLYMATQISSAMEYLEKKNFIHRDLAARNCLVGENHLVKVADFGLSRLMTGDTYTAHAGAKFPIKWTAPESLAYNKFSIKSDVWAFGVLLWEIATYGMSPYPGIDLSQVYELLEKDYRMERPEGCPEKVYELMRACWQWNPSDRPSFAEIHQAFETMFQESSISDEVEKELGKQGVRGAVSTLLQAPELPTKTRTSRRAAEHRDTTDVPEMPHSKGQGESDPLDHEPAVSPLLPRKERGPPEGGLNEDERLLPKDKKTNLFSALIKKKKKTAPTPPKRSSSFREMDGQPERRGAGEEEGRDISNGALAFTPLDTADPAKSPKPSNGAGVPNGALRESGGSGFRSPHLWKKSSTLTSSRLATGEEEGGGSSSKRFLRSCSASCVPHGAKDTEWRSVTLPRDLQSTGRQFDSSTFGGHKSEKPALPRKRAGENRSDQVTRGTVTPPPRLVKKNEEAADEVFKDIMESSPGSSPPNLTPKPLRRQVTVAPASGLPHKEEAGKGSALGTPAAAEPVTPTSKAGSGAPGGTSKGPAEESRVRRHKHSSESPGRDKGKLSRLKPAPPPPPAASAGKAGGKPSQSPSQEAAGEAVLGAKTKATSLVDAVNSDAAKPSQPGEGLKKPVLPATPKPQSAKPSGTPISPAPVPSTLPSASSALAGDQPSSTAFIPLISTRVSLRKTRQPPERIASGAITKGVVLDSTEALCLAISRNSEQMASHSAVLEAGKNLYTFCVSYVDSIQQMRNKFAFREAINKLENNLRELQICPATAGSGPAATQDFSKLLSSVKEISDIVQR
# Target sequence (Q13671 whole entry, looked up): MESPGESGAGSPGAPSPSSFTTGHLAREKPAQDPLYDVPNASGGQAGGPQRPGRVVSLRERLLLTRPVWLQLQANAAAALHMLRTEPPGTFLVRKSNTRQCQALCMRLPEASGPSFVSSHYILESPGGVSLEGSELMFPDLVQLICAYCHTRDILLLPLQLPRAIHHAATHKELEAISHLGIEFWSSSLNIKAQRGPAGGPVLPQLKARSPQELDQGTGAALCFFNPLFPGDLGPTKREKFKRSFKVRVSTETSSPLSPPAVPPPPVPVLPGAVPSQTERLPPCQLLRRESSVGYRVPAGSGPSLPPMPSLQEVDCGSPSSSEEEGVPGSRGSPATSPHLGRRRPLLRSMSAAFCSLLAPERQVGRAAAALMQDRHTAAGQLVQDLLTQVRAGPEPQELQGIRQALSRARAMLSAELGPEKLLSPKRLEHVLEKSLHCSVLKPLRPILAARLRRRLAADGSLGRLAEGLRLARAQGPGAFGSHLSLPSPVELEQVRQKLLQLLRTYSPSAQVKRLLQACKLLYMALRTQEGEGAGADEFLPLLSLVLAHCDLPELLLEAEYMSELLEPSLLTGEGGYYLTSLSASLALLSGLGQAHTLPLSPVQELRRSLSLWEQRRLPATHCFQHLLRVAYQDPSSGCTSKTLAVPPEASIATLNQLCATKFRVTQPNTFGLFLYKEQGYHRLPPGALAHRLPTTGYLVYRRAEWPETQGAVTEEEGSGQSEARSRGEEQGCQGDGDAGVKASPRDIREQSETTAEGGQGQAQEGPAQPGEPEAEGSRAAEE
# ABHD5 PLIN5 conf: ABHD5-PLIN5 interaction inhibition, confirmed | shares compounds with ABHD5-PLIN5 inh | biochemical ABHD5-PLIN5 interaction, luminescence | inhibition, % at 4 µM | 67% of 2,200 active; in the data active = inhibition above about 23%;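 also: 0% = DMSO vehicle wells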
# HNF4 split-luc: counter-screen for ABHD5-PLIN5 inhibitors: HNF4 split-luciferase. shares compounds with ABHD5-PLIN5 inh. HNF4 dimerization, luminescence, biochemical. inhibition, % at 4 µM. 77% of 2,200 active;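 active = mean inhibition across replicate wells exceeding the computed hit threshold, cut at about 13% in these data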;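 also: light from luciferase halves that rejoin when HNF4 fusion proteins dimerize; 0% = DMSO only wells and the 100% control is not given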
# UHRF1 ctr MBD2: inhibits human UHRF1 binding to methylated oligonucleotide, MBD2 counter-screen. shares compounds with MBD2 DNA inh. TR-FRET. inhibition, % at 4.4 µM. 25% of 1,000 active. AID 720530;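 also: UHRF1 SRA domain binding a labeled hemimethylated CpG hairpin DNA; 0% = vehicle only and 100% = reference inhibitor with vehicle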
# MBD2 confirm: confirmation of human MBD2-DBD methylated oligonucleotide binding inhibitors; shares compounds with MBD2 DNA inh; TR-FRET MBD2-DBD binding to methylated oligonucleotide; inhibition, % at 4.4 µM; 26% of 1,000 active; in the data active = inhibition above about 14%
# * = called active by the depositor; x = no result shown. Rule as the data show it, unless noted: active = inhibition above about 21%; inactive = the rest.
SMILES,Arr AP2 block,UHRF1 MBD2 ctr,ABHD5-PLIN5 inh,MBD2 DNA inh,B2AR ag,Rin1-Abl PPI inh,ABHD5 PLIN5 conf,HNF4 split-luc,others
CCOc1ccc(N2C(=O)NC(=O)/C(=C\c3ccccc3[N+](=O)[O-])C2=O)cc1,-1.3,0.8,28.0*,2.3,5.5,-2.2,87.0*,84.9*,
COC(=O)C1=C(c2cc3ccccc3o2)C[C@@H]2CC[C@H]1N2C(=O)NCc1cccc2ccccc12,0.7,8.7,6.9,10.4,-9.3,1.9,x,x,
CC[C@H]1CN2CC[C@@]3(C(=O)Nc4ccccc43)[C@@H]2C[C@@H]1/C(=C\OC)C(=O)OC,x,x,3.9,x,x,2.9,x,x,
NC(=S)N/N=C/c1coc2ccccc2c1=O,-3.2,-3.6,-1.8,0.1,-8.0,2.8,x,x,
CC(C)CN1CCN(Cc2ccc(C(F)(F)F)cc2)CC1CCO (stereo not given),9.8,6.5,3.4,6.8,5.0,-1.0,x,x,
NS(=O)(=O)c1ccc(-c2ccc(C=C3C(=O)NC(=O)NC3=O)o2)cc1,-8.5,-2.2,25.2*,-6.6,6.1,1.3,91.2*,95.2*,
C[C@]1(O)CCC2C3CC[C@H]4C[C@@H](OC(=O)[C@@H](N)CCCCN)CC[C@]4(C)C3CC[C@@]21C (stereo not given in full),x,-0.5,-3.5,-5.1,x,-1.5,x,x,
COc1ccc(-n2c(O)c(C(C)=NC3CC3)c(=O)[nH]c2=O)cc1,-6.8,-0.2,-2.5,-2.6,3.6,0.2,x,x,
O=P1(NCCCn2cc[n+](Cc3nc4ccccc4[nH]3)c2)C=C(c2ccccc2)OC(c2ccccc2)=C1,-10.6,-1.6,26.2*,-2.1,-13.3,-2.7,12.4,-0.8,
Cc1c(N=Nc2c(O)n(C)c(=O)n(C)c2=O)c(=O)n(-c2ccccc2)n1C,-1.2,2.0,3.1,4.8,-6.0,1.2,x,x,
Cc1ccc(-c2cc(-c3ccccc3)cc(-c3ccccc3)[n+]2-c2ccccc2)cc1,-11.6,2.0,13.4,7.7,32.0,2.5,x,x,
O=c1[nH]sc2cc(F)ccc12,33.2,-3.2,80.7*,1.2,4.4,-1.2,39.7*,112.7*,
COc1ccccc1-n1c(O)c(C=Nc2c(C)n(C)n(-c3ccccc3)c2=O)c(=O)[nH]c1=O,1.8,2.1,2.7,2.8,4.5,1.5,x,x,
C=CCNC(=O)c1c(N)n(Cc2ccco2)c2nc3ccccc3nc12,-4.7,-9.5,36.0*,-5.5,6.1,-1.8,50.3*,65.9*,
NS(=O)(=O)c1ccc(-c2ccc(C=C3C(=O)NC(=S)NC3=O)o2)cc1,x,-5.2,x,0.3,x,x,x,x,
CC(=O)N1Cc2cnnn2-c2ccccc2C1(C#N)Cc1ccccc1 (stereo not given),25.3,-0.5,16.1,29.2*,8.2,-2.3,x,x,UHRF1 ctr MBD2=6.7;MBD2 confirm=4.9
CCOc1ccc(N2C(=O)NC(=O)/C(=C/c3cnc(SC)nc3)C2=O)cc1,39.6,4.8,28.2*,2.0,-4.2,4.8,71.2*,87.1*,
COc1ccc(N2C(=O)NC(=O)/C(=C\c3ccccc3[N+](=O)[O-])C2=O)cc1,6.2,-2.3,23.2*,-1.7,-1.1,0.7,81.2*,85.3*,
C=CCn1c(O)c(C(C)=Nc2cccc(C(F)(F)F)c2)c(=O)[nH]c1=O,29.8,0.3,97.9*,-3.7,-14.0,-1.9,-2.5,18.0*,
CN(C)c1ccc(-[n+]2c(-c3ccccc3)cc(-c3ccccc3)cc2-c2ccccc2)cc1,-16.0,-3.9,26.4*,-5.6,-0.1,-7.0,6.5,3.3,
[N-]=[N+]=CC(=O)OC[C@H](N)C(=O)O,5.2,-1.2,-9.7,-4.5,-3.2,-1.6,x,x,
Nc1ccc2ccc3cccc[n+]3c2c1,15.6,-298.7,-0.5,-83.5,-5.3,-118.9,x,x,
CNS(=O)(=O)c1ccc(-c2ccc(C=C3C(=O)NC(=O)NC3=O)o2)cc1,-5.1,10.8,24.8*,0.0,-7.8,-0.1,93.7*,98.5*,
C=C1C(=O)O[C@@H]2C[C@@H](C)[C@H]3C=CC(=O)[C@]3(O)C[C@@H]12,11.2,4.4,32.6*,1.7,10.0,8.2,47.4*,24.2*,
Cc1nc2ccc(Br)cc2c(=O)n1-c1ccc([N+](=O)[O-])c(C(F)(F)F)c1,41.5,1.5,0.8,-2.4,2.0,-0.2,x,x,
SMILES,Arr AP2 block,UHRF1 MBD2 ctr,ABHD5-PLIN5 inh,MBD2 DNA inh,B2AR ag,Rin1-Abl PPI inh,ABHD5 PLIN5 conf,HNF4 split-luc,others
Cc1nc2cc(-c3ccc(Cl)cc3)nn2c(C)c1CCC(=O)N1CCC2(CC1)OCCO2,15.9,0.5,8.9,0.1,6.3,-6.2,x,x,
O=C(O)CCn1cc(C=C2C(=O)NC(=O)NC2=O)c(-c2ccc(Br)cc2)n1,-1.9,-6.0,24.5*,-2.0,3.5,-1.3,68.8*,70.5*,
O=C1NC(=O)N(Cc2ccc(F)cc2)C(=O)/C1=C\C=C\c1ccco1,-0.7,5.0,29.5*,-4.1,48.4*,1.3,96.1*,61.9*,
Clc1ccc(C(Cl)(Cl)Cl)c(Cl)c1,-4.0,-0.6,3.6,-0.4,-4.6,0.9,x,x,
COC(=O)C1=C(c2ccc(OC(F)(F)F)cc2)C[C@@H]2CC[C@H]1N2C(=O)N1CCC(C)CC1,3.8,5.0,-2.9,3.4,-0.8,0.1,x,x,
COc1ccc(-c2ccc3n2Cc2cnnn2-c2ccccc2-3)cc1,-13.4,-0.3,6.4,1.5,-4.2,1.0,x,x,
C[n+]1c(-c2ccccc2)c2cc(N)ccc2c2ccc(N)cc21,27.5,61.5*,-18.7,55.1*,16.6,-7.4,x,x,UHRF1 ctr MBD2=76.7*;MBD2 confirm=85.6*
Cc1ccsc1C(=O)C1CCCN(Cc2cnc(N3CCOCC3)s2)C1 (stereo not given),46.4,2.1,2.8,1.0,0.7,2.5,x,x,
CSc1ncc(/C=C2/C(=O)NC(=O)N(c3ccc(C)cc3)C2=O)cn1,11.9,-1.6,18.3,-4.4,6.7,-0.8,x,x,
COc1ccc(OC(=O)N(C)C[C@H]2OCc3cnnn3CCCC(=O)N([C@H](C)CO)C[C@@H]2C)cc1,x,-1.4,2.4,3.6,x,-3.2,x,x,
CC(=NCc1ccc2c(c1)OCO2)c1c(O)n(-c2ccc(C)cc2)c(=O)[nH]c1=O,26.1,2.9,98.5*,2.8,3.4,0.9,-1.8,-2.3,
